Only some compounds are listed: those with a hit (about 1.9% of all), similar ones and a draw of the others.
M5 ag = human M5 muscarinic receptor agonists, primary screen, CHO-K1 cells, Fluo-8 calcium fluorescence. activation, % at 3 µM. actives 0.19% (n = 360,000). Muscarinic acetylcholine receptor M5 (Homo sapiens), P08912. AID 624037, 2012. CHO-K1 hM5 cells; 0% DMSO wells, 100% maximal acetylcholine response;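 active = activation above the run's mean over test compounds plus 3 SD, cut at about 23% in these data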;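 note: signal is peak over basal fluorescence ratio across the kinetic read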
Target sequence (P08912 whole entry, looked up): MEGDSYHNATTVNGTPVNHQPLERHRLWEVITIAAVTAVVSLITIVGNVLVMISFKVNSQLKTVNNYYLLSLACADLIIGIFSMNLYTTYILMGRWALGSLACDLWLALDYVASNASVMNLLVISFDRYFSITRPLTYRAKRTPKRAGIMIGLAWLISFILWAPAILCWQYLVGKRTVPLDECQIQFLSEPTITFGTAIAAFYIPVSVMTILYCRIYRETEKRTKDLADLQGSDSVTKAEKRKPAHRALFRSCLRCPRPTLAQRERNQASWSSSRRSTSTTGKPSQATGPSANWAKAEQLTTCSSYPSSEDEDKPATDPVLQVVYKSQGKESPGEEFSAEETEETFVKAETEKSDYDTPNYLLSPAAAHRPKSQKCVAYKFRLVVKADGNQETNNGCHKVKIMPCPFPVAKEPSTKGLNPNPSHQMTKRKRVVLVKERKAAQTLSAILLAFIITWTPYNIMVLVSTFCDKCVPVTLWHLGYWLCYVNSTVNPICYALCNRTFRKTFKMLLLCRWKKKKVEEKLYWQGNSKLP
CHRM4 PAM = human M4 muscarinic receptor positive allosteric modulators, primary screen, CHO-K1 cells, Fluo-8 calcium fluorescence; AID 624126, 2012; actives 0.4% (n = 360,000); Muscarinic acetylcholine receptor M4 (Homo sapiens), P08173; activation, % at 3 µM; CHO-K1 hM4/Gqi5, ACh EC20; 0% = ACh EC20, 100% = maximal ACh;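 active = activation above its plate's cutoff, the mean activation of sample wells plus 3 SD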
M5 PAM = human M5 muscarinic receptor positive allosteric modulators, primary screen, CHO-K1 cells, Fluo-8 calcium fluorescence; Muscarinic acetylcholine receptor M5 (Homo sapiens), P08912; CHO-K1 hM5, ACh EC20 PAM; 0% = ACh EC20, 100% = ACh EC100; activation, % at 3 µM; actives 0.3% (n = 360,000);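 active = activation above the run cutoff, the mean activation of all test compounds plus 3 SD, cut at about 18% in these data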
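Replicates: One well per compound, no replicates | System: Human M5 receptor in CHO-K1 cells | Benchmarks: Low control EC20 acetylcholine (0%), high control EC100 acetylcholine (100%) | Probe or stimulus: Acetylcholine, EC20 level | Times: Fluo-8 loading 80 min at 37 °C plus 30 min room temperature | Signal: Intracellular calcium via Fluo-8 fluorescence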
CHRM4 agonist = human M4 muscarinic receptor agonists, primary screen, CHO-K1 cells, Fluo-8 calcium fluorescence; CHO-K1 hM4/Gqi5; vehicle 0%, full acetylcholine response 100%; Muscarinic acetylcholine receptor M4 (Homo sapiens), P08173; actives 0.14% (n = 360,000); activation, % at 3 µM;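 active = activation above the run mean over all test wells plus 3 SD, cut at about 32% in these data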;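 note: peak over basal fluorescence ratio per well then scaled between controls; 0% = DMSO wells and 100% = acetylcholine at EC100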
CHRM5 antagonist = human M5 muscarinic receptor antagonists, primary screen, CHO cells, Fluo-8 calcium fluorescence; Muscarinic acetylcholine receptor M5 (Homo sapiens), P08912; CHO-hM5 cells, ACh EC80; inhibition, % at 3 µM; actives 0.59% (n = 360,000);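 active = inhibition above a per-plate cutoff, the mean of that plate's test compounds plus 3 SD, cut at about 27% in these data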;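 note: 0% = acetylcholine EC80 with DMSO and 100% = DMSO without agonist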
CHRM4 antagonist = human M4 muscarinic receptor antagonists, primary screen, CHO cells, Fluo-8 calcium fluorescence; Muscarinic acetylcholine receptor M4 (Homo sapiens), P08173; CHO-hM4 cells, ACh EC80; AID 624125, 2012; inhibition, % at 3 µM; actives 0.73% (n = 360,000);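 active = inhibition above its plate's cutoff, the mean inhibition of sample wells plus 3 SD, cut at about 27% in these data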;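 note: 0% = acetylcholine EC80 with DMSO and 100% = DMSO without agonist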
The depositor's hits bear a star.

SMILES | M5 ag | CHRM4 PAM | M5 PAM | CHRM4 agonist | CHRM5 antagonist | CHRM4 antagonist
COc1ccc2cc(C3=CC(=O)CCC3)ccc2c1 | 0.9 | -2.5 | 3.5 | 5.6 | 5.7 | 1.8
CN(C)CCCN(C(=O)CCc1ccccc1)c1nc2ccc(F)cc2s1 | -3.3 | -5.9 | -1.4 | 3.0 | 7.1 | 6.6
N#Cc1ccc(NC(=O)COc2ccc(-n3cnnn3)cc2)cc1 | 5.6 | 2.8 | -6.5 | 1.8 | 12.2 | 1.6
COc1ccccc1CNC(=O)Nc1nc(C(N)Cc2ccc(Cl)cc2)cs1 (stereo not drawn) | 5.9 | -3.6 | -1.2 | 15.1 | 3.9 | 26.6*
Cc1cccc(C)c1-n1nnnc1C1(C)CCC(=O)N1C1CC1 (stereo not drawn) | 1.8 | 5.2 | -3.6 | 0.5 | -9.4 | 2.8
COc1ccc(OC)c(NC(=O)CCN2CCN(CCO)CC2)c1 | 1.1 | 3.4 | 1.2 | 0.5 | 4.9 | 6.6
COCCNC(=O)C1CCCN(C(=O)c2cncc(Br)c2)CC1 (stereo not drawn) | 0.1 | 4.7 | -4.9 | 0.0 | 0.0 | -7.8
CCN(Cc1ccccc1)Cc1ccc(OCc2ccccc2)cc1 | -15.8 | -13.2 | -15.8 | -2.3 | 13.7 | 26.7*
C=CCC[C@@H](Cc1ccc(F)cc1)C(=O)OC[C@@H](Cc1ccccc1)NC(=O)[C@@H](CC=C)CC(=O)N[C@@H](CO)Cc1ccccc1 | 3.7 | 4.7 | -6.1 | 0.2 | 10.7 | 0.8
CCOC(=O)N1CCC(N2CCN(C3CCCC3)C(CCO)C2)CC1 (stereo not drawn) | -11.0 | -21.2 | -5.1 | 0.9 | -2.9 | 79.8*
COC(=O)c1cccc(NC(=O)/C=C/c2ccc3c(c2)OCO3)c1 | 1.0 | -2.5 | -6.7 | 7.2 | 8.0 | 7.0
OC(CCN1CCC2CCC(C2)C1)c1ccc(Br)cc1 (stereo not drawn) | -11.3 | -13.4 | -12.5 | -1.0 | 3.9 | 37.1*
CCOC(=O)N1CCN(C(=O)C[C@@H]2C[C@@]3(C(=O)OCC)CCCC=C3N(Cc3ccccc3)C2=O)CC1 | 1.7 | 1.4 | -0.8 | 1.9 | -6.2 | 3.5
C[N+]1(CC(O)c2ccccc2)CCCCCC1 (stereo not drawn) | -22.4 | -6.9 | -4.6 | 1.0 | -2.0 | 11.5
NC(=O)c1nsc(C(=O)N(c2ccccc2)C(C(=O)NCc2ccc(F)cc2)c2ccc(O)cc2)c1N (stereo not drawn) | 3.5 | -17.6 | -9.0 | 30.7 | 13.9 | 30.6*
COc1ccc(NC(=S)NC(NC(=O)c2cccc(Cl)c2)C(Cl)(Cl)Cl)c([N+](=O)[O-])c1 (stereo not drawn) | 11.8 | -5.0 | -19.1 | 21.5 | 39.3* | 8.1
COC(=O)c1cn(NC(=O)c2cc(OC)c(OC)c(OC)c2)c(=O)c2ccccc12 | 8.7 | 17.0 | 23.5* | 0.2 | -9.7 | -8.7
O=C(Nc1ccccc1)Nc1ccc(Cl)c([N+](=O)[O-])c1 | 10.6 | -9.9 | -15.1 | 12.4 | 27.5* | 14.1
O=C(CN1CCCC1)N1c2ccccc2C=Cc2ccccc21 | -13.7 | -21.8 | -33.5 | 0.9 | 49.5* | 51.0*
CC1(N(O)C=C2C=CC(=O)C=C2)CCCCC1=O (stereo not drawn) | 3.1 | 10.5 | 1.4 | 0.5 | -1.4 | -5.1
c1ccc2c(c1)CC(N1CCCCC1)c1ccccc1S2 (stereo not drawn) | -20.4 | -24.2 | -31.5 | -0.7 | 2.5 | -17.6
CS(=O)(=O)N(CC(=O)N1CCc2ccccc2C1)c1ccccc1Br | 2.5 | 16.3* | 0.7 | 7.9 | 16.7 | 22.0
CCOC(=O)CCC(NC(=O)c1ccc(Nc2nc3ccccc3nc2C(=O)OCC)cc1)C(=O)OCC (stereo not drawn) | 4.8 | -0.5 | -8.8 | 1.0 | 5.6 | -6.0
CNc1ncnc2c1ncn2[C@H]1CN(C2CCCC2)C[C@@H](CO)O1 | 7.8 | 0.9 | -0.2 | 0.8 | 5.3 | -8.4
O=[N+]([O-])c1cccc(/C=N/n2cnnc2)c1 | -0.7 | 20.5* | 1.4 | 0.4 | 3.5 | 6.8
SMILES | M5 ag | CHRM4 PAM | M5 PAM | CHRM4 agonist | CHRM5 antagonist | CHRM4 antagonist
CCC(CC)C(=O)c1c[nH]c(C(=O)NCc2ccc(F)cc2)c1 | 4.7 | 1.6 | -6.7 | 10.3 | 1.2 | -0.8
CC(=O)Nc1cccc(OC(=O)N2CCOCC2)c1 | -3.7 | 27.1* | 6.5 | 0.9 | 1.0 | -4.0
COc1ccc(NS(=O)(=O)c2cccc(C(=O)OCC(=O)Nc3cc(C)on3)c2)cc1 | 5.3 | 7.7 | -4.9 | 5.4 | 0.2 | 9.2
Cc1ccc(C(C#N)=Cc2ccc3c(c2)OCO3)cc1 | -2.0 | -5.8 | -8.8 | -1.6 | 16.5 | -9.4
CSc1nnc(N(CCC#N)CCC#N)s1 | -3.9 | 1.4 | 39.8* | 0.3 | -4.2 | -13.2
CCCCCCCCCCCCCCCC[N+](C)(C)CC | -1.4 | -18.2 | -19.0 | 1.1 | 76.9* | 51.9*
O=C(C[n+]1cc(-c2ccccc2)n2c1CCC2)Nc1nc(-c2ccc(F)cc2)cs1 | -7.9 | -5.0 | 0.9 | 0.3 | 6.6 | 9.7
Cc1cc2nc(-c3nnnn3-c3c(C)cccc3C)c(=O)[nH]c2cc1C | -0.4 | 9.1 | -8.5 | 0.6 | 3.2 | -19.5
CCOC(=O)C1=CN(Cc2ccco2)S(=O)(=O)NC1c1ccc(C(F)(F)F)cc1 (stereo not drawn) | -0.9 | -2.8 | -4.5 | 2.5 | -7.4 | -7.8
O=C(NNC1CC(=O)N(c2ccc(Br)cc2)C1=O)c1ccco1 (stereo not drawn) | -2.3 | 8.6 | -4.5 | 4.8 | 5.5 | -3.9
C/C(=N\NC(=O)CNC(=O)c1cccc(F)c1)c1ccc2ccccc2c1 | -4.8 | -10.5 | -7.3 | -1.1 | 22.7 | 39.7*
O=C(NC(Cc1ccccc1)C(=O)O)/C(=C/c1ccc(Br)cc1)NC(=O)c1ccc(Br)o1 (stereo not drawn) | -4.5 | 19.4* | -5.2 | 0.5 | 9.3 | -1.2
O=C(Nc1ncc(Cc2ccc(SC(F)F)cc2)s1)c1ccc(OC(F)F)cc1 | 2.0 | 20.8* | -2.7 | 3.4 | 15.1 | 7.1
COc1ccc(C(=O)Nc2cccc([N+](=O)[O-])c2)cc1Br | -2.4 | -0.2 | -0.3 | 1.2 | 5.7 | -4.0

Compound activity as filed in PubChem BioAssay.
